DTT redox prof: compounds producing H2O2 with reducing agent – biochemical, NIH compound library profiling, artefact control for MLSCN library redox annotation, primary screen | DTT-dependent redox cycling H2O2, phenol red/HRP absorbance; 100% = 100 µM peroxide control, 0% = buffer | activation, % at 10 µM | 200,000 compounds, 0.03% hits | AID 878;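 active = activation of at least 50% relative to the plate's high and low controls in the primary single-dose screen; inactive = activation below 50%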;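 note: compound incubated with DTT at 0.8 mM final as the reducing agent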
FLuc stim CS: affects firefly luciferase, flagging false hits in luciferase stimulation screens; activation factor at 10 µM; ATPlite luciferase biochemical, luminescence, 10 min; 0 = ATP-free wells, 1 = DMSO control; 200,000 tested, under 10 active; AID 1027;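 active = luciferase activation factor, scaled between plate controls, of at least 2 with compound at 10 µM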
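Material: Luciferase/luciferin reagent mix; Doses: test compounds dosed from 2 mM stocks in 100% DMSO; Schedule: 10 min incubation after luciferase reagent addition, room temperature; Measured by: luminescence from luciferase reaction; Read-out: luminescence gain marking luciferase activators.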
Measles CPE: protection of cells from measles virus; protection (pct of control), % at 4 µM; Measles virus-infected cells, CPE protection, absorbance; 140,000 compounds, 1.5% hits; in the data active = protection mostly above about 24%, no sharp cut-off; inactive = mostly below about 26%
ABCB1 block: human ABCB1 inhibition, ABCG2 as counter-screen | P08183 | inhibition, % at 6.6 µM | 190,000 compounds, 0.067% hits | CCRF-Adr cells, JC-1 efflux, flow cytometry; in the data active = inhibition above about 40%;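 note: higher value means more JC-1 retained so stronger ABCB1 efflux block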
Target sequence (P08183 whole entry, looked up): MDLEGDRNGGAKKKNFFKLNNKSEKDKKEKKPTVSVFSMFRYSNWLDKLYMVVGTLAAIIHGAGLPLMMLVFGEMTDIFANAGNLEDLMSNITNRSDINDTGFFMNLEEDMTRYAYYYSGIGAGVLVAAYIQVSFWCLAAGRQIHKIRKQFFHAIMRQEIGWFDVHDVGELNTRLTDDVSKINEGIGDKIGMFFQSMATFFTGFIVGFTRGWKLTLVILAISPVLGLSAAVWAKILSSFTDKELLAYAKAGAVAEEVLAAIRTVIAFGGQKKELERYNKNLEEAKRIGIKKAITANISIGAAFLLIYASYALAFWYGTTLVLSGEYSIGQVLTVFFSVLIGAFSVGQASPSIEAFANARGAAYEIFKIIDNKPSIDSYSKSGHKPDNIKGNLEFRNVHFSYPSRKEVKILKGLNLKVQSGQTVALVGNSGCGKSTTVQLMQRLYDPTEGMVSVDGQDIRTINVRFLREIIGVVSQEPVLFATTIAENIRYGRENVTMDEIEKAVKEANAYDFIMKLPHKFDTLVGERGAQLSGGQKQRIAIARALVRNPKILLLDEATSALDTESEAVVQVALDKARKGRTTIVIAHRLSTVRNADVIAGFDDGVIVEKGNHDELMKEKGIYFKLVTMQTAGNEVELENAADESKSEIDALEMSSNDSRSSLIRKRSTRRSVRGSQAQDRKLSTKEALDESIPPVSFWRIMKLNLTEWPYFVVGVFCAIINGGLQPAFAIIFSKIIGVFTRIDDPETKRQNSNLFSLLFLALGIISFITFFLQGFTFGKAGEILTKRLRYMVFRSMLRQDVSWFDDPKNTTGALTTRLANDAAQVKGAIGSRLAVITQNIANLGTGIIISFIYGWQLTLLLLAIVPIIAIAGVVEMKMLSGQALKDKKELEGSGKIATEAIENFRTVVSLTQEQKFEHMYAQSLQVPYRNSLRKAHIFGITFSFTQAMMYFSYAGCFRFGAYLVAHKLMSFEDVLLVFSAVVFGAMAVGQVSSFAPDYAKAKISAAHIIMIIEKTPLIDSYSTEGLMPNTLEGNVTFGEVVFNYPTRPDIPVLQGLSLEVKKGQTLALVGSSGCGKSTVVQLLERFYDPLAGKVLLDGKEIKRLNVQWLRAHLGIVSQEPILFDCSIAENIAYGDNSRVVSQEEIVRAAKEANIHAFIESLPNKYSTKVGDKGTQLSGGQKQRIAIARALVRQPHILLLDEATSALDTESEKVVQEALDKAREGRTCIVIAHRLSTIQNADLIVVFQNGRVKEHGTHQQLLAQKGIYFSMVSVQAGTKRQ
ABCG2 block: blocks JC-1 efflux by human ABCG2 transporter | AID 1325 | Q9UNQ0 | 190,000 compounds, 0.1% hits | inhibition, % at 6.6 µM | IgMXP3 cells, flow cytometry;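 active = inhibition above 80%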
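Assay system – ABCG2 IgMXP3 and barcoded ABCB1 CCRF-Adr cell mix · Input – 3 million cells/mL in well · Reagent – JC-1 fluorescent substrate · Compound – single test compound dose, 6.6 µM final · Timing – 10 min exposure at 25 °C with rotation, no wash · Detection – flow cytometry of retained JC-1 fluorescence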
FLuc inh counter: counter-screen for luciferase assay inhibitors: firefly luciferase inhibition | AID 1006 | inhibition, % at 10 µM | ATPLite firefly luciferase biochemical luminescence, 10 min | P08659 | 200,000 compounds, 1.5% hits;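 active = inhibition above about 50% when tested at 10 µM, limit read from the data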
Numbers stand for hits; 0 = inactive; - = no result shown. A selection: hits, their analogues and other compounds. The true share with any hit is near 2.7%.

SMILES	DTT redox prof	FLuc stim CS	Measles CPE	ABCB1 block	ABCG2 block	FLuc inh counter
O=C(/C=C/c1ccccc1)N1CCN(CCN2C(=O)c3cccc4cccc(c34)C2=O)CC1	0	0	0	0	0	0
CCC(=O)Nc1nc2ccc(S(C)(=O)=O)cc2s1	0	0	52	0	0	0
Cc1ccc(C(=O)NNC(=O)c2ccco2)cc1	0	0	0	0	0	57.3
COc1cccc(NC(=S)N2CCn3cccc3C2c2cccnc2)c1 (configuration not stated)	0	0	-	0	0	0
CC(C)c1ccc2oc(-c3ccc(NC(=O)c4ncn[nH]4)cc3)nc2c1	0	0	0	0	0	0
O=C1N/C(=C\c2ccc(O)cc2)C(=O)c2ccccc21	0	0	0	0	0	93
Cc1ccc(C(=O)COC(=O)CCC(=O)Nc2ccccc2Cl)cc1[N+](=O)[O-]	0	0	0	0	0	0
CCOC(=O)CON1C(=O)C(=O)N(OCC(=O)OCC)C2CCCCC21 (configuration not stated)	0	0	-	0	0	0
Cc1ccc2nc(NC(=O)c3cccs3)sc2c1	0	0	0	0	0	73
CCc1cccc(NC(=O)Cc2ccc([N+](=O)[O-])cc2)c1	0	0	0	0	0	0
O=C(Nc1ccc(N2CCOCC2)c(Cl)c1)c1ccco1	0	0	0	0	0	59
COc1cc(/C=N\NC(=O)C2CC3C=CC2C3)ccc1O (configuration not stated)	0	0	0	0	0	0
CCOc1cc(/C=C(\C#N)C(N)=O)ccc1OCc1c(C)no[n+]1[O-]	0	0	-	0	0	0
Fc1cccc(CSc2ccc(-c3ccc4c(c3)OCO4)nn2)c1	0	0	0	0	0	0
CC1CC(C)CN(c2cc(=O)n(Cc3ccc(F)cc3)c(=O)[nH]2)C1 (configuration not stated)	0	0	0	0	0	0
Cc1nn(C)c(C(=O)Nc2ccc(Cn3cccn3)cc2)c1[N+](=O)[O-]	0	0	0	0	0	0
C/C(=N/NC(=O)c1cc(C(C)C)[nH]n1)c1cccs1	0	0	0	0	0	70.3
CCOc1ccc(N/C=C/C(=O)c2ccccc2)c([N+](=O)[O-])c1	0	0	0	0	0	94.1
COc1ccc(-c2cc(C)nc3c(-c4ccccc4)cnn23)cc1	0	0	-	0	0	51
O=C(Nc1ccccc1C(=O)N/N=C/c1ccco1)c1ccccc1	0	0	0	0	0	76
CCc1ccc(-c2nc(CCl)cs2)cc1	0	0	0	0	0	65
O=C(/C=C/c1ccccc1[N+](=O)[O-])Nc1ccccc1	0	0	-	0	0	50
COc1ccc(Cl)cc1NC(=O)Nc1cccc([N+](=O)[O-])c1C	0	0	0	0	0	0
O=C(CSCc1cccc(Br)c1)N/N=C/c1ccc2c(c1)OCO2	0	0	0	0	0	0
O=C(c1ccccc1)c1cc(-c2ccccc2)on1	0	0	0	0	0	81.1
SMILES	DTT redox prof	FLuc stim CS	Measles CPE	ABCB1 block	ABCG2 block	FLuc inh counter
Cn1c(SC2CCCCC2=O)nnc1-c1ccncc1 (configuration not stated)	0	0	0	0	0	0
O=C1CC(=O)C(n2cncn2)C(c2ccc(Cl)cc2Cl)C1 (configuration not stated)	0	0	22.1	0	0	0
O=C(/C=C/c1ccc([N+](=O)[O-])cc1)Nc1cccnc1	0	0	0	0	0	65
Cc1cc(C(=O)COC(=O)c2n[nH]c3ccccc23)c(C)n1CC1CCCO1 (configuration not stated)	0	0	0	0	0	91.8
O=C(/C=C/Nc1ccccc1Br)c1ccccn1	0	0	0	0	0	97.4
COc1ccc(CCNc2cc(C)nc3c(-c4ccccc4)cnn23)cc1OC	0	0	-	0	0	0
COc1cc(NC(=S)NC2CC2)c(OC)cc1Cl	0	0	0	0	0	0
CC(=O)Nc1cccc(/C(C)=N/NC(=O)c2ccc3c(c2)OCO3)c1	0	0	-	0	0	75.1
Cc1cc(C(=O)N/N=C/c2cccs2)n[nH]1	0	0	-	0	0	0

Screens: PubChem, several laboratories
